Bioassay records deposited in PubChem BioAssay by several laboratories.
ZTA counter – ZTA (EBV) inhibition in EBNA-1 counter-screen; ZTA-DNA binding, fluorescence polarization; inhibition, % at 11 µM; 0.15% of 320,000 active; AID 2234; in the data active = inhibition above about 33%
Target sequence (P03206 whole entry, looked up): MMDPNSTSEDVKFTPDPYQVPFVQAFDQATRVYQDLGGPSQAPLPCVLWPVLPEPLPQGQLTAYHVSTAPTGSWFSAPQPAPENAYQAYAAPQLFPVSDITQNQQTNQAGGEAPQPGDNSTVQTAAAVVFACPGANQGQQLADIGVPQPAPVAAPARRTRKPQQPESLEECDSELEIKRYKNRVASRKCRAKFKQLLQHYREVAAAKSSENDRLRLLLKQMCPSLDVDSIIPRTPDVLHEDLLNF
DNA FID counter-1 – fluorescent intercalator displacement, NS3 helicase counter-screen. DNA fluorescent intercalator displacement, fluorescence. inhibition, % at 7.9 µM. 0.17% of 290,000 active. AID 1845;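 note: 0% = vehicle and 100% = reference compound; higher means more ethidium bromide displaced from hairpin DNA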
EBNA-1 inhibitor – blocks EBNA-1 binding to DNA. EBNA-1 DNA binding, fluorescence polarization. inhibition, % at 14.8 µM. 0.34% of 300,000 active; in the data active = inhibition above about 28%
FGF22 binding – FGF22 (human) thermal shift binding. Q9HCT0. recombinant FGF22 thermal shift, SYPRO orange fluorescence; percent of sucrose octasulfate shift, DMSO zero. activity (Tm shift, normalised), % at 9.99 µM. 1.5% of 340,000 active;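 active = mean Tm shift, scaled 0 neutral to 100 positive control, at about 1.3% or above, every replicate too, limit read from the data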
Target sequence (Q9HCT0 whole entry, looked up): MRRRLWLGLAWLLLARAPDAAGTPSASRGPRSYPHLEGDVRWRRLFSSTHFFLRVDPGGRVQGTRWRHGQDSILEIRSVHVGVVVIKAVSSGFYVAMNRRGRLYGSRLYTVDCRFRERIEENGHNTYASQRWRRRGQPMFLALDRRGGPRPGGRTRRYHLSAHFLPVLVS
NS3 helicase inh – blocks Hepatitis C virus NS3 helicase unwinding; NS3 helicase DNA unwinding, Cy5 molecular beacon fluorescence; inhibition, % at 10.9 µM; 0.56% of 290,000 active; AID 1800;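 active = inhibition above the mean of all tested compounds plus 3 SD, set per campaign, cut at about 35% in these data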;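 note: 0% = DMSO wells and 100% = thioflavine S control wells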
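Material: hepatitis C virus NS3 helicase domain fragment enzyme; measured by: Cy5 fluorescence, 0 and 60 min reads; control set: DMSO and thioflavine S; incubation: 60 min unwinding reaction at 25 °C after ATP addition; read-out basis: % inhibition from 60/0 min fluorescence ratio, DMSO 0%, thioflavine S 100%; repeats: singlicate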
NR3A LBD binder – modulates the human NR3A ligand-binding domain; NR3A LBD differential scanning fluorimetry, Tm shift; 0% = protein alone, 100% = glycine-bound protein; Tm shift relative to glycine control, % at 25 µM; 2.5% of 340,000 active; AID 1259313;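 active = melting temperature shift of at least 10% of the positive control shift, at one fixed dose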
NS3 hel confirm – confirmation of Hepatitis C virus NS3 helicase inhibitors. shares compounds with NS3 helicase inh. 31% of 1,600 active. AID 1943. NS3 helicase DNA unwinding, Cy5 molecular beacon fluorescence. inhibition, % at 10.9 µM;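 active = inhibition above the mean of all tested compounds plus 3 SD, cutoff set per campaign, cut at about 36% in these data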
DNA FID counter-2 – displaces DNA intercalator in HCV helicase counter-screen; 4% of 1,600 active; shares compounds with NS3 helicase inh; inhibition, % at 7.9 µM; AID 1945; DNA fluorescent intercalator displacement, fluorescence;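 note: 0% = vehicle and 100% = reference compound; higher means more displacement of ethidium bromide from the DNA hairpin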
* = called active by the depositor; . = not tested or not shown. This is a sample that favours compounds with a hit; in the whole collection about 3.6% have one here. Cut-off read from the data, not from the text of the source, unless noted: active = inhibition above about 37%; inactive = the rest.

SMILES	ZTA counter	DNA FID counter-1	EBNA-1 inhibitor	FGF22 binding	NS3 helicase inh	NR3A LBD binder	NS3 hel confirm	DNA FID counter-2
Cc1c(C(=O)NN)[nH]c2ccc([N+](=O)[O-])cc12	6.9	-1.9	4.1	0.3	-5.3	4.7	.	.
Cc1cccc(C(=O)Oc2ccc(/C=N/NC(=O)c3ccc(O)cc3)cc2)c1	.	-23.8	.	0.5	-1.2	23.0*	.	.
C[C@H](CO)N1C[C@H](C)[C@@H](CN(C)C)Oc2ccc(NS(=O)(=O)c3cccs3)cc2CC1=O	.	.	.	-0.1	.	.	.	.
COc1ccccc1N1C(=N)S/C(=C\c2ccc(-c3ccccc3C(=O)O)o2)C1=O	-12.2	-27.9	-0.8	-0.2	41.1*	-5.2	40.2*	-18.7
NC(=O)c1ccc(Cc2ncc(C(F)(F)F)cc2Cl)s1	0.1	-5.8	-5.9	.	5.2	8.0	.	.
C[C@H](CO)N1C[C@H](C)[C@H](CN(C)C(=O)Cc2ccccc2)Oc2cc(-c3ccccc3)ccc2S1(=O)=O	.	.	.	0.0	.	.	.	.
Cc1ccc(NC(=O)CSc2nnc(-c3ccco3)c(-c3ccco3)n2)cc1	-2.2	-5.8	-4.6	.	42.0*	-12.6	86.9*	18.7
CO[C@@H]1CN(C)C(=O)c2ccc(NC(=O)c3nc4ccccc4s3)cc2OC[C@@H](C)N(Cc2ccncc2)C[C@H]1C	.	.	.	0.1	.	.	.	.
O=c1cc2oc3cc(O)c(O)cc3c(-c3ccccc3O)c-2cc1O	.	-67.7	.	.	51.4*	-0.9	101.9*	-76.1
CCCOC(=O)/C(=C\c1ccc([N+](=O)[O-])o1)NC(=O)c1ccccc1	16.2	-20.2	-7.9	.	38.2*	1.4	-16.2	-4.2
CC(=O)NCCCNc1ccc([N+](=O)[O-])cc1	5.5	-1.7	-1.7	.	7.2	-0.1	.	.
COc1ccc(NC(=S)NNc2ccc(S(=O)(=O)Nc3ccccc3C(=O)O)cc2[N+](=O)[O-])cc1	6.4	12.8	5.5	.	39.5*	15.9*	83.5*	27.1
O=C(NCC1CCCO1)c1onc(CSc2cccc(Cl)c2)c1C(=O)O (configuration not stated)	-5.7	-29.5	-3.3	0.2	5.8	0.0	.	.
Cc1cc(S(=O)(=O)N2CCCCC2)c(C)s1	-15.1	-6.6	-11.4	-0.2	67.1*	-1.1	-10.1	-4.7
COc1ccc(C(=O)Nc2cccc(NC(=O)c3cccs3)c2)cc1	-29.0	-10.4	-10.8	-0.1	25.9	8.0	.	.
O=C(NN=C1CCCC1)c1[nH]c2ccc(Br)cc2c1-c1ccccc1	3.4	-5.6	-1.3	0.1	2.8	-15.4	.	.
CCCCOc1[nH]c2nc(-c3ccco3)n(Cc3ccco3)c(=N)c2c1C#N	12.9	-8.1	6.8	.	39.0*	-3.9	12.7	18.8
Cc1cc(/C=C2\SC(=S)NC2=O)c(C)n1-c1ccc(O)cc1	-2.2	-8.1	2.6	0.2	45.2*	2.0	18.5	13.4
O=C(O)c1ccc(/C=N/NC(=O)c2cc(-c3ccc4c5c(cccc35)CC4)n[nH]2)cc1	17.8	-31.5	-3.4	-0.4	36.9*	-38.5	65.3*	-2.1
C[C@H]1CN([C@@H](C)CO)C(=O)c2cccc(NC(=O)C3CCCCC3)c2O[C@@H]1CN(C)Cc1ccc(Cl)c(Cl)c1	.	.	.	0.1	.	.	.	.
C[C@H](CO)N1C[C@H](C)[C@H](CN(C)S(=O)(=O)c2ccc(F)cc2)Oc2ccc(NC(=O)CCCN(C)C)cc2C1=O	.	.	.	0.1	.	.	.	.
C[C@@H]1CN([C@@H](C)CO)C(=O)c2cccc(NS(=O)(=O)c3cn(C)cn3)c2O[C@H]1CN(C)Cc1ccc(-c2ccccc2)cc1	.	.	.	-0.5	.	.	.	.
COc1ccc2c3c([nH]c2c1)[C@H](CO)N(C(=O)c1cccc(F)c1)CC31CN(C(C)=O)C1	.	.	.	-0.2	.	.	.	.
Oc1ccccc1Cn1nnc2ccccc21	-14.3	-3.5	0.5	-0.1	-4.7	2.8	.	.
COCCCn1c(=O)/c(=C\c2ccccc2OC(C)C)s/c1=C(/C#N)C(=O)Nc1ccc(C(=O)O)cc1	-0.2	-20.2	12.8	-0.2	50.4*	2.6	58.4*	-30.6
Cc1ccccc1NC(=O)Nc1ccccc1C(=O)NCc1ccccc1	-17.4	-6.7	-9.6	.	-4.4	1.4	.	.
Cc1cc(NS(=O)(=O)c2ccc(NC(=O)CCCOc3ccccc3)cc2)no1	1.0	-36.6	-7.4	.	17.2	0.2	.	.
